# Numbered stars: 1 amine (or outer) side, 2 acyl side, 3 side chain; on linkers, the order of the positions; unused ones are H or OH. Peptide text beside a SMILES is read from it. * marks the point of attachment. X1 = Nc1nc2[nH]cc(CCc3ccc(C(=O)*)cc3)c2c(=O)[nH]1; γGlu = O=C(O)[C@H](CCC(=O)[*:2])N[*:1]
# Columns and labels:
# [1] = test system: GL261 mouse glioma cell line; experiment: Cytotoxicity assay against the mouse glioma cell line GL261
# [2] = as above
# [3] = assay type: physicochemical; details: for hydrogel formation: 30 mM in 1× DPBS solution, overnight ageing, vial inversion; for self-assembled morphology (cryo-TEM): 1× DPBS, aged over 24 h at room temperature, PemFE 4 mM, C12FE 10 mM
# Procedure, shortened: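 Self-assembled nanostructures imaged by cryo-TEM after aging over 24 h at room temperature. For gelation, lyophilized test peptide powder was dissolved in 1× DPBS at a final 30 mM and sonicated 2 min to aid dissolution. Samples were aged overnight, and gel formation was recorded by photographing inverted vials.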
Compound,"IC50 ([1]; Mus musculus, GL261, read-out: IC50 (cytotoxicity))",IC50 [2],hydrogel formation [3],self-assembled morphology (cryo-TEM) [3],"cell toxicity ([1]; GL261 cells, concentrations up to 100 μM)"
"Nc1nc2[nH]cc(CCc3ccc(C(=O)N[C@@H](CCC(=O)O)C(=O)O)cc3)c2c(=O)[nH]1 [Pem, Pemetrexed, reference compound]",130 nM,,,,
Nc1nc2[nH]cc(CCc3ccc(C(=O)N[C@@H](CCC(=O)N[C@@H](Cc4ccccc4)C(=O)N[C@@H](Cc4ccccc4)C(=O)N[C@@H](CCC(=O)O)C(=O)N[C@@H](CCC(=O)O)C(=O)O)C(=O)O)cc3)c2c(=O)[nH]1 [PemFE] ({X1-γGlu}-FFEE-OH),,2290 nM,formation of self-supporting hydrogels,filamentous nanostructures,
FFEE [C12FE],,,formation of self-supporting hydrogels,filamentous nanostructures,did not show any significant cell toxicity
